≈ marks a conversion by molar mass, not a printed value.
How the values were obtained:
Liver microsome [1] = assay: Intrinsic clearance in human liver microsomes assessed as compound metabolized at 1 uM pre-incubated at 37 degC before addition of NADPH-generating system by LC/MS method; type: ADME
Plasmodium berghei [2] = assay: Antimalarial activity against Plasmodium berghei ANKA expressing GFP infected in NMRI mouse assessed as inhibition of parasitemia at 50 mg/kg, ip qd administered as single dose on day 0 to 4 of exposure measured on day 5 post exposure by FACS method relative to control; type: functional
In short: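 P. berghei ANKA GFP infection in mice; dosed intraperitoneally at 50 mg/kg/day × 4, with chloroquine 10 mg/kg ip as reference and untreated controls. Read-out was % reduction in parasitaemia relative to controls, with survival in days also recorded.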

Liver = assay: Intrinsic clearance in mouse liver microsomes assessed as compound metabolized at 1 uM pre-incubated at 37 degC before addition of NADPH-generating system by LC/MS method; type: ADME
Plasmodium berghei [3] = assay: Antimalarial activity against Plasmodium berghei ANKA expressing GFP infected in NMRI mouse assessed as increase in mouse survival at 50 mg/kg, ip qd administered as single dose on day 0 to 4 of exposure measured on day 5 post exposure by FACS method (reference value: 7 days); type: functional
In short: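 P. berghei ANKA GFP infection in mice, dosed intraperitoneally at 50 mg/kg/day × 4. An untreated control group and a chloroquine 10 mg/kg ip reference group were included. Read-outs were % reduction in parasitaemia and mean survival in days.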

[4] = Drug metabolism in mouse liver microsomes at 1 uM by LC/MS method; type: ADME
Liver microsome [5] = assay: Drug metabolism in human liver microsomes at 1 uM by LC/MS method; type: ADME
[6] = Solubility in phosphate buffer at pH 6.5 by nephelometry; type: physicochemical

## Cc1cc(/C=C2\S/C(=N\c3ccccc3)N(C3CCCCC3)C2=O)c(C)n1-c1ccc(F)cc1
Liver microsome [1]
  CLH: 360 µL/min/mg
Plasmodium berghei [2]
  inhibition in vivo at 50 mg/kg: 12%
Liver
  CLH: 55 µL/min/mg
Plasmodium berghei [3]
  Survival: 6 days
[4]
  Drug metabolism: metabolite_notdetected
Liver microsome [5]
  Drug metabolism: metabolite_notdetected
[6]
  solubility kinetic: 0.8 µg/mL (≈ 1.69 µM)

— ChEMBL document CHEMBL3632468, “Discovery and optimisation studies of antimalarial phenotypic hits” (Eur J Med Chem, 2015)
